Test [1] has as its target Sodium channel protein type 9 subunit alpha (Homo sapiens, UniProt Q15858). Description: Inhibition of human Nav1.7 expressed in HEK293 cells assessed as inward peak current by ion-works quattro patch clamp electrophysiology method. The class given is cell-based.
The target in test [2] is Sodium channel protein type 5 subunit alpha (Homo sapiens, UniProt Q14524). Briefly: Inhibition of human Nav1.5 expressed in HEK293 cells assessed as inward peak current by ion-works quattro patch clamp electrophysiology method. The class given is cell-based. In short, it runs like this: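 Stable HEK293 line expressing human NaV1.5, recorded by population patch clamp on the IonWorks Quattro.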
Sequence of Sodium channel protein type 5 subunit alpha (Q14524 whole entry): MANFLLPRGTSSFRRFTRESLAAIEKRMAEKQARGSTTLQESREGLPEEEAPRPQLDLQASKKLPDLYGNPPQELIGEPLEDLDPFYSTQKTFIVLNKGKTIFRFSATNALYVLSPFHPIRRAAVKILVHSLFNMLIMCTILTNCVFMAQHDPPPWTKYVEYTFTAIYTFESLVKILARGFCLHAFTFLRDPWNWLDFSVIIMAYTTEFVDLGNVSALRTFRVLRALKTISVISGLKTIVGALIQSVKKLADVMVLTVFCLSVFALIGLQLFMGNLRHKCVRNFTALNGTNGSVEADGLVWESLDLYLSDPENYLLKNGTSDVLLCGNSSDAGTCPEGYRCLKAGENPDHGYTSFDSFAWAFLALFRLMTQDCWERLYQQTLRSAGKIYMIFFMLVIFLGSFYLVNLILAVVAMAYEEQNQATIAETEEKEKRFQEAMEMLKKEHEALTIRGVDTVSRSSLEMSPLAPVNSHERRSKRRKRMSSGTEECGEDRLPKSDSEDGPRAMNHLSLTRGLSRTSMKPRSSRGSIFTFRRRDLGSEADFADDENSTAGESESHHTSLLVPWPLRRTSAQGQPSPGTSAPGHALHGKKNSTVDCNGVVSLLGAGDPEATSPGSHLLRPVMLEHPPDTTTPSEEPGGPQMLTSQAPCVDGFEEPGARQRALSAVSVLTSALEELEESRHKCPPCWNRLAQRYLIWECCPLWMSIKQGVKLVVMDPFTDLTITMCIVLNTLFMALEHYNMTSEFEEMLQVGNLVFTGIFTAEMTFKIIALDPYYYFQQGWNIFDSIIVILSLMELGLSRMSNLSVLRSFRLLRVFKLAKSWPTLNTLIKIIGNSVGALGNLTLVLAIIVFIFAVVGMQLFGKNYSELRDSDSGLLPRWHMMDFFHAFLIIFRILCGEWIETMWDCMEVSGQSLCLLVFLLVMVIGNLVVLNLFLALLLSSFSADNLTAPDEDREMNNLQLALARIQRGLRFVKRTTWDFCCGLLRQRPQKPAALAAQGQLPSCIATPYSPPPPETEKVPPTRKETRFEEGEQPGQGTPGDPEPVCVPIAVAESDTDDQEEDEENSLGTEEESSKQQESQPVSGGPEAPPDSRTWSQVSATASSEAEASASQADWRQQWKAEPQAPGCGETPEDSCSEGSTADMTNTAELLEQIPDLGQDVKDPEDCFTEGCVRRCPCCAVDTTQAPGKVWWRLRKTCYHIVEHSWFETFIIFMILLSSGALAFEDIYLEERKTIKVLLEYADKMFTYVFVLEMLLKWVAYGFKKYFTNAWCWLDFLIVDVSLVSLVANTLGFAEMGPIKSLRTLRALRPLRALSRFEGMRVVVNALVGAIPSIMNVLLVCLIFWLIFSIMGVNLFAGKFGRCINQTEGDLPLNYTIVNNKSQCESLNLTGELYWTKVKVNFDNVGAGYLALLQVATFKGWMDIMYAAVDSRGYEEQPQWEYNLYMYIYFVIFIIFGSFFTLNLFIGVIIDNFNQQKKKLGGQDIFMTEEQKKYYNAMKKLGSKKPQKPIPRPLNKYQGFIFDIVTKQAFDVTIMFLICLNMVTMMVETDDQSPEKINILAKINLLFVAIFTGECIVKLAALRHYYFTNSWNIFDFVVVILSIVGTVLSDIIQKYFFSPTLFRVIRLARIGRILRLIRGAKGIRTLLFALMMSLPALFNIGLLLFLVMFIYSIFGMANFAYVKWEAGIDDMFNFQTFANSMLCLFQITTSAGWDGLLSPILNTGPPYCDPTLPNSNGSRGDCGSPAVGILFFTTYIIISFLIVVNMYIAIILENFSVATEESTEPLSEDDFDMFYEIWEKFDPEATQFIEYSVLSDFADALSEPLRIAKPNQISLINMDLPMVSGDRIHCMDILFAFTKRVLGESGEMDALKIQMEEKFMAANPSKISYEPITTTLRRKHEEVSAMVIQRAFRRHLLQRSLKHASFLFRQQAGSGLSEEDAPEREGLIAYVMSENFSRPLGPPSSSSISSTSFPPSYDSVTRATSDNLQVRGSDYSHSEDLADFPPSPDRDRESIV
In general terms: The patch-clamp technique gives a direct electrical read-out from membranes.

The structures appear in SMILES notation. pIC50: −log10 of the molar value. Positions of bridges follow the written chain, without caps; N, C: chain ends. Residues, ends and D or L forms follow the SMILES beside them.

One may read the pIC50 as the negative decadic logarithm of the IC50, by convention in mol/L.

Sequence of Sodium channel protein type 9 subunit alpha (Q15858 whole entry): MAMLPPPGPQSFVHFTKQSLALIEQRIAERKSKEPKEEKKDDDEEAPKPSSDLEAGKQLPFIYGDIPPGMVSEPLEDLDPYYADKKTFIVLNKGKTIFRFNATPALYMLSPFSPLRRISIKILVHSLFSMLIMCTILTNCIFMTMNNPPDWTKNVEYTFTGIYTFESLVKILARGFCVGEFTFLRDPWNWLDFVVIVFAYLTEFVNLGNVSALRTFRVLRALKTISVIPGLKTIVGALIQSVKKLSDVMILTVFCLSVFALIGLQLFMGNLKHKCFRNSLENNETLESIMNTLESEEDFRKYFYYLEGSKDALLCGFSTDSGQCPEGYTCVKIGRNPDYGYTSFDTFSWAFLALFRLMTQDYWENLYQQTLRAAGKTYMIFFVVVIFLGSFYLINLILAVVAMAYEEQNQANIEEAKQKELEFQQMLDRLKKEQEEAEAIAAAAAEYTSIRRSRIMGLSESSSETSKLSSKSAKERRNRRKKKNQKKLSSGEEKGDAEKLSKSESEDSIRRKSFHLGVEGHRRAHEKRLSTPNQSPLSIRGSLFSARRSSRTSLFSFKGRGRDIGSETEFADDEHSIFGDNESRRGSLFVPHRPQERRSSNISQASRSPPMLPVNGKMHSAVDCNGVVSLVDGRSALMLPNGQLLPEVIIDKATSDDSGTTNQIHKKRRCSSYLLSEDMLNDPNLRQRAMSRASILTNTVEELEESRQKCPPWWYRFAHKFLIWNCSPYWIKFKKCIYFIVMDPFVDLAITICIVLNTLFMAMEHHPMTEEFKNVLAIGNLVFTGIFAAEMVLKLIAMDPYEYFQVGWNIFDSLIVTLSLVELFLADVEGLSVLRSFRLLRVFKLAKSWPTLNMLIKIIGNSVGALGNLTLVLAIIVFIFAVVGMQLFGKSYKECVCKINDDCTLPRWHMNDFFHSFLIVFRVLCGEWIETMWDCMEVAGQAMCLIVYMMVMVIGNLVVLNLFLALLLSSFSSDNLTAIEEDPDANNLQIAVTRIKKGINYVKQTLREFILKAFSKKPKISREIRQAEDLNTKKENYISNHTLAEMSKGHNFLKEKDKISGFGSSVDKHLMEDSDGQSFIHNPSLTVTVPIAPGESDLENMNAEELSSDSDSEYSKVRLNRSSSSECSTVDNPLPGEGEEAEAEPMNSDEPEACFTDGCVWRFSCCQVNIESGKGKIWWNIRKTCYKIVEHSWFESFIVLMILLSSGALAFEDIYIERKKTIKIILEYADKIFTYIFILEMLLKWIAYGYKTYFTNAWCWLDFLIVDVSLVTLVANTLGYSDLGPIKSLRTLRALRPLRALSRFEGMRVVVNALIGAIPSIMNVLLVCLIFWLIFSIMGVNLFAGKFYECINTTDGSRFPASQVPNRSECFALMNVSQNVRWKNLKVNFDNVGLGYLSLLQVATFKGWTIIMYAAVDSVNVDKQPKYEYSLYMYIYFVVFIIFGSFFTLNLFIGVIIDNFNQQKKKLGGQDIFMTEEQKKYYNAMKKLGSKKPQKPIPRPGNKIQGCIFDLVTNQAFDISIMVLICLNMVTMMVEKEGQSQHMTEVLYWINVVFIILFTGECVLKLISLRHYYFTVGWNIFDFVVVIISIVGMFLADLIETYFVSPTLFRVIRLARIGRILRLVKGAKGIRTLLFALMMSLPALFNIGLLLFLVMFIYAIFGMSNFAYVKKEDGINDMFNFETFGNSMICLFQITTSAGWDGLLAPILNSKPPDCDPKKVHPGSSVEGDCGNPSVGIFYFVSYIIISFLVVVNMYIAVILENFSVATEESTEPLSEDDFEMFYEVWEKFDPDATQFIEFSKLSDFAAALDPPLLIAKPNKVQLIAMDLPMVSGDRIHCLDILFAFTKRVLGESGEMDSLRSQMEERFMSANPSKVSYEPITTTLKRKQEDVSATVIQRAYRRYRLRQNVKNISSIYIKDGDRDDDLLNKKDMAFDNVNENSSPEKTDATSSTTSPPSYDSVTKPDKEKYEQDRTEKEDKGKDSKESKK

Take `CC[C@H](C)[C@@H]1NC(=O)[C@@H]2CSSC[C@@H]3NC(=O)[C@H](C(C)C)NC(=O)[C@H](CC(C)C)NC(=O)[C@H](CC(N)=O)NC(=O)[C@@H]4CCCN4C(=O)[C@H](CCCNC(=N)N)NC(=O)[C@H](CSSC[C@H](NC(=O)[C@@H](N)CC(=O)O)C(=O)N[C@@H](CC(C)C)C(=O)NCC(=O)N[C@@H](Cc4ccccc4)C(=O)N[C@@H](CCSC)C(=O)N[C@@H](CCCNC(=N)N)C(=O)N[C@@H](CCCCN)C(=O)N2)NC(=O)[C@H](CSSC[C@@H](C(=O)N[C@@H](CCCCN)C(=O)N[C@@H](Cc2ccc(O)cc2)C(=O)N[C@H](C(=O)N[C@@H](Cc2ccccc2)C(N)=O)C(C)C)NC(=O)[C@H](Cc2c[nH]c4ccccc24)NC(=O)[C@H](CCCCN)NC(=O)[C@H](Cc2cnc[nH]2)NC(=O)[C@H]([C@@H](C)O)NC(=O)[C@H](CCCNC(=N)N)NC(=O)[C@H](CO)NC3=O)NC(=O)[C@H](CCCCN)NC(=O)[C@H](CC(=O)O)NC(=O)[C@H](CC(N)=O)NC(=O)[C@H](CCC(=O)O)NC(=O)[C@@H]2CCCN2C1=O` (H-DCLGFMRKCIPENDKCCRPNLVCSRTHKWCKYVF-NH2; disulfide 2-17, 9-23, 16-30): the pIC50 in test [1] was 6.55; in test [2], less than 5.30.

As for `CC[C@H](C)[C@@H]1NC(=O)[C@@H]2CSSC[C@@H]3NC(=O)[C@H](C(C)C)NC(=O)[C@H](Cc4c[nH]c5ccccc45)NC(=O)[C@H](CC(N)=O)NC(=O)[C@@H]4CCCN4C(=O)[C@H](CCCNC(=N)N)NC(=O)[C@H](CSSC[C@H](NC(=O)[C@@H](N)CC(=O)O)C(=O)N[C@@H](CC(C)C)C(=O)NCC(=O)N[C@@H](Cc4ccccc4)C(=O)N[C@@H](CCSC)C(=O)N[C@@H](CCCNC(=N)N)C(=O)N[C@@H](CCCCN)C(=O)N2)NC(=O)[C@H](CSSC[C@@H](C(=O)N[C@@H](CCCCN)C(=O)N[C@@H](Cc2ccc(O)cc2)C(=O)N[C@H](C(=O)N[C@@H](Cc2ccccc2)C(N)=O)C(C)C)NC(=O)[C@H](Cc2c[nH]c4ccccc24)NC(=O)[C@H](CCCCN)NC(=O)[C@H](Cc2cnc[nH]2)NC(=O)[C@H]([C@@H](C)O)NC(=O)[C@H](CCCNC(=N)N)NC(=O)[C@H](CO)NC3=O)NC(=O)[C@H](CCCCN)NC(=O)[C@H](CC(=O)O)NC(=O)[C@H](CC(N)=O)NC(=O)[C@H](CC(=O)O)NC(=O)[C@@H]2CCCN2C1=O` (H-DCLGFMRKCIPDNDKCCRPNWVCSRTHKWCKYVF-NH2; disulfide 2-17, 9-23, 16-30), the pIC50 in test [1] is 6.96; in test [2], less than 5.30.

`CC[C@H](C)[C@@H]1NC(=O)[C@@H]2CSSC[C@@H]3NC(=O)[C@H](C(C)C)NC(=O)[C@H](CC(C)C)NC(=O)[C@H](CC(N)=O)NC(=O)[C@@H]4CCCN4C(=O)[C@H](CCCNC(=N)N)NC(=O)[C@H](CSSC[C@H](NC(=O)[C@@H](N)CC(=O)O)C(=O)N[C@@H](CC(C)C)C(=O)NCC(=O)N[C@@H](Cc4ccccc4)C(=O)N[C@@H](CCSC)C(=O)N[C@@H](CCCNC(=N)N)C(=O)N[C@@H](CCCCN)C(=O)N2)NC(=O)[C@H](CSSC[C@@H](C(=O)N[C@@H](Cc2c[nH]c4ccccc24)C(=O)N[C@@H](Cc2ccc(O)cc2)C(=O)N[C@H](C(=O)N[C@@H](Cc2ccccc2)C(N)=O)C(C)C)NC(=O)[C@H](Cc2c[nH]c4ccccc24)NC(=O)[C@H](CCCCN)NC(=O)[C@H](Cc2c[nH]cn2)NC(=O)[C@H]([C@@H](C)O)NC(=O)[C@H](CCCNC(=N)N)NC(=O)[C@H](CO)NC3=O)NC(=O)[C@H](CCCCN)NC(=O)[C@H](CC(=O)O)NC(=O)[C@H](CC(N)=O)NC(=O)[C@H](CC(=O)O)NC(=O)[C@@H]2CCCN2C1=O` (H-DCLGFMRKCIPDNDKCCRPNLVCSRTHKWCWYVF-NH2; disulfide 2-17, 9-23, 16-30): the negative logarithm of the IC50 (pIC50) in test [1] was less than 5.31; in test [2], less than 5.30.

For the compound `CC[C@H](C)[C@@H]1NC(=O)[C@@H]2CSSC[C@@H]3NC(=O)[C@H](C(C)C)NC(=O)[C@H](CC(C)C)NC(=O)[C@H](CC(N)=O)NC(=O)[C@@H]4CCCN4C(=O)[C@H](CCCNC(=N)N)NC(=O)[C@H](CSSC[C@H](NC(=O)[C@@H](N)CC(=O)O)C(=O)N[C@@H](CCCCN)C(=O)NCC(=O)N[C@@H](Cc4ccccc4)C(=O)N[C@@H](CCSC)C(=O)N[C@@H](CCCNC(=N)N)C(=O)N[C@@H](CCCCN)C(=O)N2)NC(=O)[C@H](CSSC[C@@H](C(=O)N[C@@H](CCCCN)C(=O)N[C@@H](Cc2ccc(O)cc2)C(=O)N[C@H](C(=O)N[C@@H](Cc2ccccc2)C(N)=O)C(C)C)NC(=O)[C@H](Cc2c[nH]c4ccccc24)NC(=O)[C@H](CCCCN)NC(=O)[C@H](Cc2cnc[nH]2)NC(=O)[C@H]([C@@H](C)O)NC(=O)[C@H](CCCNC(=N)N)NC(=O)[C@H](CO)NC3=O)NC(=O)[C@H](CCCCN)NC(=O)[C@H](CC(=O)O)NC(=O)[C@H](CC(N)=O)NC(=O)[C@H](CC(=O)O)NC(=O)[C@@H]2CCCN2C1=O` (H-DCKGFMRKCIPDNDKCCRPNLVCSRTHKWCKYVF-NH2; disulfide 2-17, 9-23, 16-30), the pIC50 in test [1] is 6.92; in test [2], less than 5.30.

Consider `CC[C@H](C)[C@@H]1NC(=O)[C@@H]2CSSC[C@@H]3NC(=O)[C@H](C(C)C)NC(=O)[C@H](CC(C)C)NC(=O)[C@H](CC(N)=O)NC(=O)[C@@H]4CCCN4C(=O)[C@H](CCCNC(=N)N)NC(=O)[C@H](CSSC[C@H](NC(=O)[C@@H](N)CC(=O)O)C(=O)N[C@@H](CC(C)C)C(=O)NCC(=O)N[C@@H](Cc4ccccc4)C(=O)N[C@@H](Cc4cc5ccccc5[nH]4)C(=O)N[C@@H](CCCNC(=N)N)C(=O)N[C@@H](CCCCN)C(=O)N2)NC(=O)[C@H](CSSC[C@@H](C(=O)N[C@@H](CCCCN)C(=O)N[C@@H](Cc2ccc(O)cc2)C(=O)N[C@H](C(=O)N[C@@H](Cc2ccccc2)C(N)=O)C(C)C)NC(=O)[C@H](Cc2c[nH]c4ccccc24)NC(=O)[C@H](CCCCN)NC(=O)[C@H](Cc2cnc[nH]2)NC(=O)[C@H]([C@@H](C)O)NC(=O)[C@H](CCCNC(=N)N)NC(=O)[C@H](CO)NC3=O)NC(=O)[C@H](CCCCN)NC(=O)[C@H](CC(=O)O)NC(=O)[C@H](CC(N)=O)NC(=O)[C@H](CC(=O)O)NC(=O)[C@@H]2CCCN2C1=O`, for which the pIC50 in test [1] is 7.52; in test [2], 5.47.

Take `CC[C@H](C)[C@@H]1NC(=O)[C@@H]2CSSC[C@@H]3NC(=O)[C@H](C(C)C)NC(=O)[C@H](CC(C)C)NC(=O)[C@H](CC(N)=O)NC(=O)[C@@H]4CCCN4C(=O)[C@H](CCCNC(=N)N)NC(=O)[C@H](CSSC[C@H](NC(=O)[C@@H](N)CC(=O)O)C(=O)N[C@@H](CC(C)C)C(=O)NCC(=O)N[C@@H](Cc4ccccc4)C(=O)N[C@@H](CCSC)C(=O)N[C@@H](CCCNC(=N)N)C(=O)N[C@@H](CCCCN)C(=O)N2)NC(=O)[C@H](CSSC[C@@H](C(=O)N[C@@H](CCCCN)C(=O)N[C@@H](Cc2ccc(O)cc2)C(=O)N[C@H](C(=O)N[C@@H](Cc2ccccc2)C(N)=O)C(C)C)NC(=O)[C@H](Cc2c[nH]c4ccccc24)NC(=O)[C@H](CCCCN)NC(=O)[C@H](Cc2cnc[nH]2)NC(=O)[C@H]([C@@H](C)O)NC(=O)[C@H](CCCNC(=N)N)NC(=O)[C@H](CO)NC3=O)NC(=O)[C@H](CCCCN)NC(=O)[C@H](CC(=O)O)NC(=O)[C@H](Cc2c[nH]c3ccccc23)NC(=O)[C@H](CC(=O)O)NC(=O)[C@@H]2CCCN2C1=O` (H-DCLGFMRKCIPDWDKCCRPNLVCSRTHKWCKYVF-NH2; disulfide 2-17, 9-23, 16-30): the values for the pIC50 in test [1] and in test [2] were 7.10 and less than 5.30, respectively.

With `CC[C@H](C)[C@@H]1NC(=O)[C@@H]2CSSC[C@@H]3NC(=O)[C@H](C(C)C)NC(=O)[C@H](CC(C)C)NC(=O)[C@H](CC(N)=O)NC(=O)[C@@H]4CCCN4C(=O)[C@H](CCCNC(=N)N)NC(=O)[C@H](CSSC[C@H](NC(=O)[C@@H](N)CC(=O)O)C(=O)N[C@@H](CC(C)C)C(=O)NCC(=O)N[C@@H](Cc4ccccc4)C(=O)N[C@@H](CCSC)C(=O)N[C@@H](CCCNC(=N)N)C(=O)N[C@@H](CCCCN)C(=O)N2)NC(=O)[C@H](CSSC[C@@H](C(=O)N[C@@H](CCCCN)C(=O)N[C@@H](Cc2ccc(O)cc2)C(=O)N[C@H](C(=O)N[C@@H](Cc2ccccc2)C(N)=O)C(C)C)NC(=O)[C@H](CCCNC(=N)N)NC(=O)[C@H](CCCCN)NC(=O)[C@H](Cc2cnc[nH]2)NC(=O)[C@H]([C@@H](C)O)NC(=O)[C@H](CCCNC(=N)N)NC(=O)[C@H](CO)NC3=O)NC(=O)[C@H](CCCCN)NC(=O)[C@H](CC(=O)O)NC(=O)[C@H](CC(N)=O)NC(=O)[C@H](CC(=O)O)NC(=O)[C@@H]2CCCN2C1=O` (H-DCLGFMRKCIPDNDKCCRPNLVCSRTHKRCKYVF-NH2; disulfide 2-17, 9-23, 16-30), the pIC50 in test [1] and in test [2] was less than 5.30 each time.

For the compound `CC[C@H](C)[C@@H]1NC(=O)[C@@H]2CSSC[C@@H]3NC(=O)[C@H](C(C)C)NC(=O)[C@H](CC(C)C)NC(=O)[C@H](CC(N)=O)NC(=O)[C@@H]4CCCN4C(=O)[C@H](CCCNC(=N)N)NC(=O)[C@H](CSSC[C@H](NC(=O)[C@@H](N)CC(=O)O)C(=O)N[C@@H](CC(C)C)C(=O)NCC(=O)N[C@@H](CCC(=O)O)C(=O)N[C@@H](CCSC)C(=O)N[C@@H](CCCNC(=N)N)C(=O)N[C@@H](CCCCN)C(=O)N2)NC(=O)[C@H](CSSC[C@@H](C(=O)N[C@@H](CCCCN)C(=O)N[C@@H](Cc2ccc(O)cc2)C(=O)N[C@H](C(=O)N[C@@H](Cc2ccccc2)C(N)=O)C(C)C)NC(=O)[C@H](Cc2c[nH]c4ccccc24)NC(=O)[C@H](CCCCN)NC(=O)[C@H](Cc2cnc[nH]2)NC(=O)[C@H]([C@@H](C)O)NC(=O)[C@H](CCCNC(=N)N)NC(=O)[C@H](CO)NC3=O)NC(=O)[C@H](CCCCN)NC(=O)[C@H](CC(=O)O)NC(=O)[C@H](CC(N)=O)NC(=O)[C@H](CC(=O)O)NC(=O)[C@@H]2CCCN2C1=O` (H-DCLGEMRKCIPDNDKCCRPNLVCSRTHKWCKYVF-NH2; disulfide 2-17, 9-23, 16-30), the pIC50 in test [1] and in test [2] was less than 5.30 in each case.

Values taken from ChEMBL document CHEMBL3797186, “Single Residue Substitutions That Confer Voltage-Gated Sodium Ion Channel Subtype Selectivity in the NaV1.7 Inhibitory Peptide GpTx-1” (J Med Chem, 2016).
